Source: PubChem BioAssay
MC4R ag barr = MC4R agonists recruiting beta-arrestin, primary screen, cell-based, luminescence, agonist arm of biased-ligand search; U2OS MC4R beta-arrestin complementation; percent of melanotan II response, DMSO zero; activation, % at 8.9 µM; hit rate 0.98% among 360,000; AID 540308, 2011;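 active = activation above a per-plate cutoff, the mean activation of sample wells on that plate plus 3 SD, cut at about 8% in these data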
XBP1 UPR activ = activators of adaptive XBP1 UPR arm, primary screen, cell-based, CHO-XBP1 luciferase reporter, luminescence, uHTS. hit rate 0.33% among 330,000. IRE1-XBP1 UPR activation; percent of tunicamycin response, DMSO as zero. activation, % at 20 µM. AID 463104, 2010;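 active = versus positive control, 20 µM dose yields 30% or more activation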;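 note: 100% = tunicamycin at 10 µg/mL and 0% = DMSO only wells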
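Material: CHO cell line with stable XBP1 luciferase reporter; buffer or medium: F12 medium containing 10% fetal bovine serum; compound: single point, 20 µM final compound, 1% DMSO; incubation: 6 h treatment, 37 °C; measured by: glow luminescence from Steady-Glo reagent; evaluation: activation, % of tunicamycin; control set: tunicamycin high, DMSO low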
CHOP UPR activ = activators of apoptotic CHOP UPR arm, primary screen, cell-based, CHO-CHOP luciferase reporter, luminescence, uHTS; hit rate 0.34% among 330,000; UPR activation; percent of tunicamycin response over DMSO baseline; AID 449763, 2010; activation, % at 10 µM;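 active = at 10 µM dose, activation of 40% or more, normalized to positive control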;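 note: 100% = tunicamycin at 10 µg/mL and 0% = DMSO alone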
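Assay system: CHO cells with stable CHOP pathway luciferase reporter; Buffer or medium: F12 plus 10% serum; Times: 16-18 h cell attachment, then 6 h compound exposure, 37 °C; Signal: luciferase luminescence; Read-out basis: percent activation relative to tunicamycin control; Control set: tunicamycin high control, DMSO low control.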
MC4R antagonist = MC4R antagonists of cAMP signaling, primary screen, cell-based, TR-FRET, antagonist arm of biased-ligand search; Melanocortin receptor 4 (Homo sapiens), P32245; MC4R-expressing cells, MTII-stimulated cAMP, LANCE TR-FRET; inhibition, % at 6.5 µM; hit rate 0.48% among 360,000; AID 540295, 2011;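 active = inhibition above its plate's cutoff, the mean of tested wells on that plate plus 3 SD, cut at about 29% in these data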;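 note: 0% = Melanotan II alone and 100% = Melanotan II plus saturating MCL0020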
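Assay system: human MC4R-expressing U2OS cells; reagent: Melanotan II stimulation of cells; dosing: 6.5 µM single dose; timing: compound 30 min, challenge 1 h, detection 1 h; signal: TR-FRET cAMP assay; replicates: one well per compound, no replicates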
Bfl-1 A1 inh = caspase 3/7 activation in MEF A1-2A-BIM cells, primary screen, A1 inhibitor project, cell-based, luminescence, HTS; Caspase-Glo 3/7 luminescence, 3 h; percent of clofoctol response, vehicle zero; caspase activation, % (no concentration beside the values); hit rate 0.066% among 330,000;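 active = over half of replicate activation scores above 10%, or exactly half above 10 with the replicate mean above 10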
MC4R barr ag = MC4R beta-arrestin agonists, retest, confirmation, cell-based, luminescence, U2OS; shares compounds with MC4R ag barr; hit rate 31% among 2,400; activation, % at 8.9 µM; U2OS MC4R beta-arrestin recruitment; scaled DMSO 0%, Melanotan II 100%;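 active = mean activation across replicates above the hit cutoff set in the earlier primary screen, cut at about 8% in these data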
MOR DOR agonist = agonists of MOR-DOR heterodimerization, counter-screen for MC4R biased agonist project, cell-based, luminescence; shares compounds with MC4R ag barr; U2OS PathHunter beta-arrestin, beta-gal luminescence; percent of deltorphin B response, DMSO zero; activation, % at 9.2 µM; hit rate 5.8% among 2,400; AID 602194, 2012;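 active = mean activation across replicates exceeds the hit threshold derived in the earlier primary screen, cut at about 18% in these data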;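 note: 100% = deltorphin B at 0.9 µM final and 0% = DMSO alone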
Target sequence (P35372 whole entry, looked up): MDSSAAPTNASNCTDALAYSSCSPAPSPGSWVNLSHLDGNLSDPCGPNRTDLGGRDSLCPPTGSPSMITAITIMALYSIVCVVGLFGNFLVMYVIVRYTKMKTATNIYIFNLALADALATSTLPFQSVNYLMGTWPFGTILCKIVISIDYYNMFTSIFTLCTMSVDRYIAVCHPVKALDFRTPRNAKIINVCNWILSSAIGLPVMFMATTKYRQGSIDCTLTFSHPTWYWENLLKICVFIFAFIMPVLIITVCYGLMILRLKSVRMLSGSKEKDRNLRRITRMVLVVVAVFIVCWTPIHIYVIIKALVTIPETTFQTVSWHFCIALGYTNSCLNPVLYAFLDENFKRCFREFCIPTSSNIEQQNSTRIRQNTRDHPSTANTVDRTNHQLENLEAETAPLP
Target sequence (P41143 whole entry, looked up): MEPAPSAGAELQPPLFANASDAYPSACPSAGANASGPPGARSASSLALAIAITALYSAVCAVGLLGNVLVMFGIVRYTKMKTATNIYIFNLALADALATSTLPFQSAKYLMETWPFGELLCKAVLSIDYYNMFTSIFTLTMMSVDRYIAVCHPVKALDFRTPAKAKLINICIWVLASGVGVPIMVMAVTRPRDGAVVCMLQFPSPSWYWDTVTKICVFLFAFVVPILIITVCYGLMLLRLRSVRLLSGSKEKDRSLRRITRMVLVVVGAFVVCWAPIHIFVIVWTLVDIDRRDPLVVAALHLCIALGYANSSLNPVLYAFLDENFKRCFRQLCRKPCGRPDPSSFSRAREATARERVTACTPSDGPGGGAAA
Starred values were filed as active, the others as inactive; . = not tested or not shown. A selection: hits, their analogues and other compounds. The true share with any hit is near 2%.

SMILES	MC4R ag barr	XBP1 UPR activ	CHOP UPR activ	MC4R antagonist	Bfl-1 A1 inh	MC4R barr ag	MOR DOR agonist
Clc1ccc(-c2csc(N/N=C\c3cccnc3)n2)cc1	11*	7	2	17	0	0	5
CCCCCCc1cc2cc(S(=O)(=O)c3ccc(C)cc3)c(=O)oc2cc1O	22*	-4	3	5	0	9.6*	6
CCCCN(C=O)c1c(CC)nc2ccc(C(=O)NCCc3ccccn3)cn12	-2	.	.	14	.	.	.
COc1cc(NC(=O)c2cccc(F)c2)ccc1NC(=O)c1cc2ccccc2o1	12*	16	8	-5	2	5	9
CCn1c(CC(=O)Nc2ccccc2F)nnc1SCC(=O)NC1=NCCS1	-2	.	.	15	.	.	.
Cc1nc(C(F)(F)F)ccc1C(=O)N1CCC1(C)C(=O)NS(=O)(=O)c1ccc(C#N)cc1 (centres undefined)	-1	.	.	2	.	.	.
Cc1ccc(C(=O)Nc2c(C)cc(-c3ccc(Cl)cc3)oc2=O)cc1	19*	-3	-1	-6	0	0	8
O=C(C1=NN(c2ccccc2)C2C(=O)N(c3ccccc3)C(=O)C12)c1ccccc1 (centres undefined)	-1	-3	1	10	0	.	.
Cc1ccc(NC(=O)CN2C(=O)S/C(=C\c3cccn3C)C2=O)cc1	15*	-3	-1	8	1	-1	5
CC(=O)c1ccc(-c2cnc3c(NC=O)cc(-c4ccc(C(=O)NC5CC5)cc4)cn23)cc1	11*	.	.	17	.	5	3
COc1ccc(C(=O)Oc2c(CN3CCOCC3)cc(Cl)c3cccnc23)cc1	1	-1	0	7	0	.	.
COc1cccc(Nc2nc(-c3ccccc3O)nc3ccccc23)c1	17*	4	9	9	0	1	4
CCn1c(=S)sc2c(=O)n(CC(=O)Nc3ccccc3)c(C)nc21	2	-1	0	-4	-3	.	.
O=C(c1ccccc1)c1ccc2nc(-c3ccc(NC(=O)c4ccccc4F)cc3)[nH]c2c1	12*	21	4	17	-1	1	8
COC(=O)c1c(NC(=O)COC(=O)CCNS(=O)(=O)c2ccccc2)sc(C)c1C	-2	-1	1	9	-2	.	.
COc1cc(C)c(CN2CCC(Oc3ccc(C(=O)N4CCCC4)cc3)CC2)cc1C	1	-6	-1	15	0	.	.
COc1ccc(Cc2ccccc2C(=O)O)cc1	1	.	.	5	.	.	.
C=CC[C@@H](CC(=O)N[C@H](CO)Cc1ccccc1)C(=O)N[C@H](COC(=O)[C@@H](CC=C)CC(=O)OC(C)(C)C)Cc1c[nH]c2ccccc12	2	5	6	3	0	.	.
COc1cc(/C=N\Nc2ccc([N+](=O)[O-])cc2)ccc1OCC(=O)Nc1ccc(C)c(C)c1	-1	.	.	9	.	.	.
CC(C)(C)c1ccc(/C=N/NC(=O)c2ccccn2)cc1	-2	-4	-5	0	-9	.	.
COc1cccc(CN2CCC(C(=O)NC(C)c3cccc4ccccc34)CC2)c1 (centres undefined)	1	.	.	1	.	.	.
COc1cccc(CN(C)C(=O)c2ccc(S(=O)(=O)Nc3cccc(C)c3C)cc2)c1OC	0	.	.	15	.	.	.
COc1ccccc1NC(=O)Nc1ccnn1C1CCN(C(=O)C2CCOC2)CC1 (centres undefined)	-1	.	.	6	.	.	.
O=C(CN1CCN(c2ccccc2)CC1)Nc1ccc(Oc2ccccc2)cc1	19*	2	1	4	-1	6	5
COc1ccc(-c2ccc3c(c2)S(=O)(=O)c2cccc(C(=O)NC[C@@H]4CCCO4)c2C3=O)cc1OC	4	0	1	4	1	.	.
SMILES	MC4R ag barr	XBP1 UPR activ	CHOP UPR activ	MC4R antagonist	Bfl-1 A1 inh	MC4R barr ag	MOR DOR agonist
Cc1ccc2nc(NC(=O)c3ccccn3)sc2c1	-3	-11	9	27	-9	.	.
Cc1occc1C(=O)Nc1nnc(-c2cccs2)s1	13*	5	7	9	-3	4	10
CCc1cc2cc(C)c(C)cc2nc1SCC(=O)Nc1cc(C)on1	1	1	1	11	0	.	.
COc1ccc(C2CC(c3ccccc3)=NN2C(=O)c2cccs2)cc1 (centres undefined)	5	4	3	2	0	.	.
CCCCC(=O)OCC(=O)N1N=C(c2c[nH]c3ccccc23)C(O)C1c1ccc(OC)cc1 (centres undefined)	15*	7	2	12	0	8.3*	5
CCOC(=O)CCCN1CC(O)=C(c2nc(-c3ccc(Cl)cc3)cs2)C1=N	23*	-2	1	0	0	5	2
CC(C)c1ccc(NC(=O)C2(C)Cc3c(-c4ccc(N(C)C)cc4)ccnc3O2)cc1 (centres undefined)	-1	.	.	3	.	.	.
CSc1ncccc1C(=O)OCc1ccc([N+](=O)[O-])cc1	12*	5	4	2	0	1	3
C=CCc1cccc(/C=N/NC(=O)CNc2ccccc2)c1O	4	2	1	4	0	.	.
COc1ccc(-c2ccccc2)cc1NC(=O)C1(C)CCN1C(=O)C(C)C (centres undefined)	0	.	.	3	.	.	.
O=C(N/N=C/c1cccc(OCc2ccccc2)c1)c1ccc(Br)cc1	17*	-1	1	5	-1	-2	6
Cc1nc(C)c(NC(=O)N2CCc3ccccc32)cc1NC(=O)N1CCc2ccccc21	25*	1	0	19	1	-3	0
O=c1c2ccccc2nc(/C=C/c2ccc(O)cc2)n1CCc1ccccc1	15*	2	0	16	0	1	7
O=C(Nc1ccc(F)cc1)C1C(c2ccccc2)C1(Cl)Cl (centres undefined)	15*	1	2	-2	-1	0	11
